# From paper PMC5531262 (Messenger (Los Angeles, Calif. : Print), 2016)
# Several values for one entry are separate records, joined by “and”; a condition that tells them apart may be missing. Equal values may be shown once.
# What was measured:
# Assay type in all cases: biochemical, Lytechinus pictus
# [1] = system: IP3-induced Ca^2+ release (IP3Rs); assay: IP3-induced Ca^2+ release in sea urchin egg homogenate
# How it was run: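 Lytechinus pictus egg homogenate (GluIM, pH 7.2, with ATP-regenerating system) diluted 20-fold over 3 h at 17°C to 2.5% v/v. Fluo-3 3 μM final, ex 506/em 526 nm, stirred cuvette. Test compound or DMSO preincubated 2 min, then sub-maximal IP3 chosen from a dose-response curve. Signal calibrated to [Ca2+] with 0.5 mM EGTA then 10 mM CaCl2. Sigmoidal fit; mean ± SEM, n = 4–7.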
# [2] = system: cADPR-induced Ca^2+ release (RyRs); assay: cADPR-induced Ca^2+ release in sea urchin egg homogenate
# How it was run: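 Egg homogenate from Lytechinus pictus diluted 20-fold over 3 h at 17°C in GluIM with ATP regeneration; 3 μM Fluo-3 final, calibrated with EGTA/CaCl2. Test compound or DMSO preincubated 2 min before 0.3 μM cADPR (sub-maximal). For the time course, 30 μM test compound was preincubated 10–120 s. cADPR concentration-response was run after 2 min with 30 μM or DMSO. Sigmoidal fits; mean ± SEM, n = 4–9.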
# [3] = system: caffeine-induced Ca^2+ release (RyRs); assay: caffeine-induced Ca^2+ release in sea urchin egg homogenate; conditions: 10 mM caffeine
# How it was run: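 Lytechinus pictus egg homogenate loaded with Ca2+ by 20-fold dilution over 3 h at 17°C in GluIM plus ATP-regenerating system; Fluo-3 3 μM final, stirred cuvette, ex 506/em 526 nm. Test compound preincubated 2 min, then 10 mM caffeine. Fluorescence converted to [Ca2+] using 0.5 mM EGTA and 10 mM CaCl2 for Fmin/Fmax. Sigmoidal concentration-response fit; mean ± SEM, n = 4–7.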
smiles,measurement,setting,value
"O=P(O)(O)O[C@@H]1[C@H](O)[C@H](O)[C@@H](OP(=O)(O)O)[C@H](OP(=O)(O)O)[C@H]1O [IP3, inositol 1,4,5-trisphosphate]",raw control ∆[Ca^2+] with IP3,"[1]; sub-maximal IP3, no inhibitor",94 ± 1 nM
"c1ccc(CN(CCN(Cc2ccccn2)Cc2ccccn2)Cc2ccccn2)nc1 [TPEN, N,N,N’,N’- tetrakis(2-pyridylmethyl)ethylenediamine]",effect on cADPR-induced Ca^2+ release,"[2]; preincubation 2 minutes, then 0.3 μM cADPR, magnitude and kinetics",inhibited cADPR-induced Ca^2+ release
N=c1c2ncn3c2ncn1[C@@H]1O[C@H](COP(=O)(O)OP(=O)(O)OC[C@H]2O[C@@H]3[C@H](O)[C@@H]2O)[C@@H](O)[C@H]1O [cADPR],raw control response ∆[Ca^2+] with cADPR,"[2]; 0.3 μM cADPR, no inhibitor",72 ± 5 nM and 76 ± 4 nM and 72 ± 4 nM and 85 ± 3 nM and 75 ± 4 nM
same,EC50,"[2]; read-out: EC50 of cADPR for Ca^2+ release (concentration-response curve), sea urchin egg homogenate, Fig. 2b",~250 nM
Cn1c(=O)c2c(ncn2C)n(C)c1=O [caffeine],raw control ∆[Ca^2+] with caffeine,[3]; no inhibitor,80 ± 5 nM
COc1ccccc1OCCNCC(O)COc1cccc2[nH]c3ccccc3c12 (stereo not drawn) [carvedilol],inhibition of caffeine-induced Ca^2+ release (extent),[3]; preincubation 2 minutes,> 80%
same,inhibition of IP3-induced Ca^2+ release (extent),"[1]; sub-maximal IP3, preincubation 2 minutes, Fig. 4",47%
same,inhibition of cADPR-induced Ca^2+ release (extent),"[2]; 0.3 μM cADPR, extent of inhibition at high carvedilol concentration",> 80%
same,time of preincubation to maximal suppression of cADPR-induced Ca^2+ release,"[2]; carvedilol 30 μM, no further inhibition at longer incubations",≤ 10 s
